Measurements published in paper PMC7848789 (SLAS discovery : advancing life sciences R & D, 2019).
Read-outs that look alike come from different tables or passages of the source. Where a SMILES comes first, the peptide text is derived from it.

What was measured:
[1] = molecular target: Recombinant human HDAC1 enzyme (Homo sapiens, UniProt Q13547); test: HDAC-Glo I/II enzymatic assay; format: biochemical; details: for Emax: read-out: % Efficacy, HDAC-Glo: HDAC1; for Activity outcome in HDAC1 enzymatic HDAC-Glo I/II assay: qHTS, 11 concentrations, active = CRC class 1 and 2 and AUC>100
Sequence of Recombinant human HDAC1 enzyme (Q13547 whole entry): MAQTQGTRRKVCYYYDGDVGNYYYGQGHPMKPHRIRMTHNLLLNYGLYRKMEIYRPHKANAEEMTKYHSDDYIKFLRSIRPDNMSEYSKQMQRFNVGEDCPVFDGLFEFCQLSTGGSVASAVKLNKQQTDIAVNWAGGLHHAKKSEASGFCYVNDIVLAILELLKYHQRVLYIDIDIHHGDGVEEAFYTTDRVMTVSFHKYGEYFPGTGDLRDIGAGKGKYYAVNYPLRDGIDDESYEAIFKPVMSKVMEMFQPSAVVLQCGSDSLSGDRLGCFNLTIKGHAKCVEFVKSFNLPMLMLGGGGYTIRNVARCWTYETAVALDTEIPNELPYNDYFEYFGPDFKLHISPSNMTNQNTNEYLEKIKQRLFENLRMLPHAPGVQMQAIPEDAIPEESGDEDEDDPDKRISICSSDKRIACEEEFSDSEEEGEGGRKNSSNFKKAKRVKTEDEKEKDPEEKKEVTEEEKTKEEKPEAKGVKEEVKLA

HDAC1–86b = HDAC1–86b (Homo sapiens, UniProt Q13547); test: HDAC1-86b SplitLuc CETSA in HEK293T cells; format: binding; details: for Average IC50 ± SD (% Efficacy), SplitLuc CETSA: HEK293T: thermal stabilization at 49°C, n=2; for Activity outcome in SplitLuc CETSA (thermal stabilization of HDAC1–86b): 49°C, active = CRC class 1 and 2 and AUC>50
Sequence of HDAC1–86b (Q13547 whole entry, the tested form may be a part): as the sequence (Q13547 whole entry) above

[2] = molecular target: HDAC1-NanoLuc fusion protein (Homo sapiens, UniProt Q13547); test: HDAC1 NanoBRET target engagement assay in HEK293T cells; format: binding; details: for Activity outcome in NanoBRET (HDAC1 engagement, displacement of SAHA tracer) / Average IC50 ± SD, NanoBRET: HEK293T: HEK293T; for Activity outcome in NanoBRET (HDAC1 engagement, displacement of SAHA tracer): 28.9 μM to 0.49 nM, active = CRC class 1 and 2 and AUC>100; for Emax: read-out: % Efficacy, NanoBRET: HEK293T; for Average IC50 ± SD, NanoBRET: HEK293T: n=2
Sequence of HDAC1-NanoLuc fusion protein (Q13547 whole entry, the tested form may be a part): as the sequence (Q13547 whole entry) above

[3] = test system: HDAC class I and II activity in HeLa cells; test: HDAC-Glo I/II cellular assay in HeLa cells; format: cell-based; details: qHTS; 1 hour; active = CRC class 1 and 2 and AUC>100
[4] = test system: HDAC class I and II activity in HEK293T cells; test: HDAC-Glo I/II cellular assay in HEK293T cells; format: cell-based; details: qHTS, 1 hour, active = CRC class 1 and 2 and AUC>100
isolated HDAC1 = details: read-out: reported IC50 against isolated HDAC1; cited from earlier work
HEK293T cells = test: CellTiter-Glo acute cell death counterscreen; format: cell-based; details: 1 hour; at the highest concentration tested of 45.8 μM
[5] = Fluorescence counterscreen; format: physicochemical; details: excited at 450 nm, emission 500–750 nm; 610 nm channel of NanoBRET
Summary of the method: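 Cell-free scan: test compound pinned into wells of growth medium alone (final DMSO 0.28 %), no cells or tracer added. Wells excited at 450 nm and emission read every 10 nm across 500–750 nm to build a full spectrum, flagging intrinsic fluorescence near the 610 nm NanoBRET acceptor channel.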

| Compound | IC50 [1] [nM] | Emax [1] [%] | Activity outcome in HDAC1 enzymatic HDAC-Glo I/II assay [1] | Activity outcome in HEK293T cellular HDAC-Glo I/II assay [4] | further results |
| --- | --- | --- | --- | --- | --- |
| CCCCN(Cc1ccc(C(=O)NO)cc1)C(=O)Nc1ccccc1 [Nexturastat A] | – | – | – | – | Activity outcome in NanoBRET (HDAC1 engagement, displacement of SAHA tracer) [2]: engagement |
| NC(=O)c1cccc2[nH]c(-c3ccc([C@@H]4CCCN4)cc3F)nc12 [A-966492] | – | – | active | – | – |
| O=C(CCCCCCC(=O)Nc1ccc([C@H]2O[C@@H](CSc3nc(-c4ccccc4)c(-c4ccccc4)o3)C[C@@H](c3ccc(CO)cc3)O2)cc1)NO [Tubacin] | – | – | weak activity | weak activity | Activity outcome in SplitLuc CETSA (thermal stabilization of HDAC1–86b) (HDAC1–86b): did not pass the activity cutoff; Activity outcome in NanoBRET (HDAC1 engagement, displacement of SAHA tracer) [2]: did not pass the activity cutoff |
| O=C(CCCCC[C@@H]1NC(=O)[C@H]2CCCCN2C(=O)[C@H](Cc2ccccc2)NC(=O)[C@H](Cc2ccccc2)NC1=O)C1CO1 (some centres unmarked) [Trapoxin A] (HELM PEPTIDE1{F.F.[O=C([C@H]1CCCCN1[*:1])[*:2]].[O=C(CCCCC[C@H](N[*:1])C(=O)[*:2])C1CO1]}$PEPTIDE1,PEPTIDE1,1:R1-4:R2$$$V2.0) | – | – | most potent | most potent | Activity outcome in SplitLuc CETSA (thermal stabilization of HDAC1–86b) (HDAC1–86b): most potent |
| O=S(=O)(O)c1ccc2[nH]c(-c3ccccc3)nc2c1 [Ensulizole] | 2400 ± 300 | 99 | – | – | – |
| COc1cc(OC)c2c(=O)[nH]c(-c3cc(C)c(OCCO)c(C)c3)nc2c1 [RVX-208] | – | – | active | – | – |
| O=C(Nc1ncc([N+](=O)[O-])s1)c1cccs1 [Tenonitrozole] | 1700 ± 10 | 93 | – | – | – |
| O=C(CCCCCCC(=O)Nc1cccnc1)NO [Pyroximide] | – | – | – | inactive | – |
| Cc1ccc(NC(=O)CCCCCC(=O)Nc2ccccc2N)cc1 [TC-H-106] | – | – | active | relatively weak activity (below the activity cutoff) | Activity outcome in HEK293T cellular HDAC-Glo I/II assay ([4]; listed as TC-H 106): either inactive or did not pass the activity cutoff; Activity outcome in HeLa cellular HDAC-Glo I/II assay [3]: relatively weak activity (below the activity cutoff) |
| CCS(=O)(=O)N1CCN(c2ccc(Nc3ncc(C(N)=O)c(NC4CC4)n3)cc2)CC1 [Cerdulatinib] | – | – | – | – | Acute effect on HEK293T cell viability (CellTiter-Glo) (HEK293T cells): reduced HEK293T cell viability |
| O=C(Nc1cccc(Cl)c1)Nc1ncc(CCNc2ncnc3ccsc23)s1 [SNS-314] | – | – | – | – | IC50 [2]: 549 nM; Activity outcome in NanoBRET (HDAC1 engagement, displacement of SAHA tracer) [2]: engagement; Acute effect on HEK293T cell viability (CellTiter-Glo) (HEK293T cells): acute cell death |
| c1ccc2[nH]c(-c3cscn3)nc2c1 [Thiabendazole] | 3800 ± 600 | 90 | – | – | Average IC50 ± SD (% Efficacy), SplitLuc CETSA: HEK293T (HDAC1–86b): Inactive; Average IC50 ± SD, NanoBRET: HEK293T [2]: Inactive |
| CCC(=O)CCCCC[C@@H]1NC(=O)[C@H]2CCCCN2C(=O)[C@H]([C@@H](C)CC)NC(=O)[C@H](Cc2cn(OC)c3ccccc23)NC1=O [Apicidin] | – | – | most potent | most potent | Activity outcome in SplitLuc CETSA (thermal stabilization of HDAC1–86b) (HDAC1–86b): most potent |
| CCCSc1ccc2nc(NC(=O)OC)[nH]c2c1 [Albendazole] | 7700 ± 800 | 93 | – | – | – |
| Nc1ccc2c(c1)CN1C(=O)c3ccccc3C1=N2 [Daniquidone] | 2100 ± 600 | 92 | – | – | Intrinsic fluorescence [5]: fluorescence over the 500–750 nm range |
| O=C(/C=C/c1ccc(CN(CCO)CCc2c[nH]c3ccccc23)cc1)NO [Dacinostat] | – | – | – | most potent | – |
| Oc1ccc(/C=C/c2cc(O)cc(O)c2)cc1 [Resveratrol] | 1500 ± 10 | 95 | – | – | Average IC50 ± SD (% Efficacy), SplitLuc CETSA: HEK293T (HDAC1–86b): Inactive |

Further lines, with some results ahead:

| IC50 [1] [nM] | Emax [1] [%] | Activity outcome in HDAC1 enzymatic HDAC-Glo I/II assay [1] | Compound | Activity outcome in HEK293T cellular HDAC-Glo I/II assay [4] | further results |
| --- | --- | --- | --- | --- | --- |
| 1300 ± 100 | 97 | – | N=C(N)c1ccc2cc(OC(=O)c3ccc(N=C(N)N)cc3)ccc2c1 [Nafamostat] | – | Average IC50 ± SD (% Efficacy), SplitLuc CETSA: HEK293T (HDAC1–86b): Inactive; IC50 [2]: 11800 ± 2900 nM; Activity outcome in NanoBRET (HDAC1 engagement, displacement of SAHA tracer) [2]: weakly engage HDAC1; Emax [2]: 37% |
| – | – | active | CC(=O)Nc1ccc(C(=O)Nc2ccccc2N)cc1 [Tacedinaline] | – | Activity outcome in HeLa cellular HDAC-Glo I/II assay [3]: relatively weak activity (below the activity cutoff) |
| – | – | weak activity | O=C(NO)c1ccc(CC(=O)N(CCO)c2ccccc2)cc1 [HPOB] | weak activity | Activity outcome in SplitLuc CETSA (thermal stabilization of HDAC1–86b) (HDAC1–86b): did not pass the activity cutoff; Activity outcome in NanoBRET (HDAC1 engagement, displacement of SAHA tracer) [2]: did not pass the activity cutoff |
| – | – | active | C=C1CN(Cc2ccc(C(=O)Nc3ccccc3N)cc2)C(=O)c2ccccc21 [MI 192] | relatively weak activity (below the activity cutoff) | IC50 ([1]; read-out: IC50 in the enzymatic assay (HDAC1), HDAC-Glo I/II, Epigenetic-Focused collection): 80 nM; Activity outcome in HeLa cellular HDAC-Glo I/II assay [3]: relatively weak activity (below the activity cutoff); Activity outcome in NanoBRET (HDAC1 engagement, displacement of SAHA tracer) [2]: engage HDAC1 in cells; IC50 (isolated HDAC1): 4800 nM |
| – | – | weak activity | CCCCNNC(=O)c1ccc(Br)cc1 [UF 010] | weak activity | Activity outcome in SplitLuc CETSA (thermal stabilization of HDAC1–86b) (HDAC1–86b): did not pass the activity cutoff; Activity outcome in NanoBRET (HDAC1 engagement, displacement of SAHA tracer) [2]: did not pass the activity cutoff |
| – | – | weak activity | CN1CCc2c(c3ccccc3n2Cc2ccc(C(=O)NO)cc2)C1 [Tubastatin A] | weak activity | Activity outcome in SplitLuc CETSA (thermal stabilization of HDAC1–86b) (HDAC1–86b): inactive; Activity outcome in NanoBRET (HDAC1 engagement, displacement of SAHA tracer) [2]: inactive |
| – | – | active | Nc1cc(F)ccc1NC(=O)c1ccc(CNC(=O)/C=C/c2cccnc2)cc1 [Chidamide] | relatively weak activity (below the activity cutoff) | Activity outcome in HeLa cellular HDAC-Glo I/II assay [3]: relatively weak activity (below the activity cutoff) |
| – | – | most potent | COc1ccc(-c2nc(N3CCOCC3)c3sc(CN(C)c4ncc(C(=O)NO)cn4)cc3n2)cn1 [CUDC-907] | most potent | Activity outcome in SplitLuc CETSA (thermal stabilization of HDAC1–86b) (HDAC1–86b): most potent |
| 2800 ± 10 | 99 | – | O=C(Nc1ccc([N+](=O)[O-])cc1Cl)c1cc(Cl)ccc1O [Niclosamide] | – | Average IC50 ± SD (% Efficacy), SplitLuc CETSA: HEK293T (HDAC1–86b): Inactive; Average IC50 ± SD, NanoBRET: HEK293T [2]: Inactive |
| 1100 ± 100 | 95 | – | CN(C)C(=O)COC(=O)Cc1ccc(OC(=O)c2ccc(NC(=N)N)cc2)cc1 [Camostat] | – | Average IC50 ± SD (% Efficacy), SplitLuc CETSA: HEK293T (HDAC1–86b): Inactive; IC50 [2]: 8200 ± 1400 nM; Activity outcome in NanoBRET (HDAC1 engagement, displacement of SAHA tracer) [2]: weakly engage HDAC1; Emax [2]: 90% |
| 5100 ± 300 | 95 | – | CC(=O)Oc1ccccc1C(=O)Nc1ncc([N+](=O)[O-])s1 [Nitazoxanide] | – | – |
| 3000 ± 200 | 90 | – | CNC(=O)c1ccccc1Sc1ccc2c(/C=C/c3ccccn3)n[nH]c2c1 [Axitinib] | – | Average IC50 ± SD (% Efficacy), SplitLuc CETSA: HEK293T (HDAC1–86b): Inactive; Average IC50 ± SD, NanoBRET: HEK293T [2]: Inactive |
| – | – | most potent | Cn1cc(CNCC2CCN(c3ncc(C(=O)NO)cn3)CC2)c2ccccc21 [Quisinostat] | most potent | Activity outcome in SplitLuc CETSA (thermal stabilization of HDAC1–86b) (HDAC1–86b): most potent |
| – | – | active | Cn1cc(C(=O)Cc2ccccc2)cc1/C=C/C(=O)NO [APHA Compound 8] | either inactive or did not pass the activity cutoff | – |
| – | – | inactive | CC(C)C(=O)SCCCCCCC(=O)Nc1nc(-c2ccccc2)cs1 [PTACH] | showed HDAC inhibition | Activity outcome in NanoBRET (HDAC1 engagement, displacement of SAHA tracer) [2]: engagement |
| – | – | active | Nc1ccccc1NC(=O)c1ccc(CNC(=O)OCc2cccnc2)cc1 [Entinostat] | relatively weak activity (below the activity cutoff) | Activity outcome in HeLa cellular HDAC-Glo I/II assay [3]: relatively weak activity (below the activity cutoff) |
| 3000 ± 200 | 96 | – | Cc1oncc1C(=O)Nc1ccc(C(F)(F)F)cc1 [Leflunomide] | – | Average IC50 ± SD (% Efficacy), SplitLuc CETSA: HEK293T (HDAC1–86b): Inactive; Average IC50 ± SD, NanoBRET: HEK293T [2]: Inactive |
| – | – | inactive | O=C(CCCCCCSc1ccc2ccccc2c1)NO [HNHA] | inactive | – |
